A1 apoptosis 2 = blocks A1, raising caspase activity | MEF A1-2A-BIM cells, caspase-Glo luminescence, 3 h; percent of clofoctol response, DMSO zero | caspase activation, % (no concentration beside the values) | 24,000 tested, under 10 active; in the data active means caspase activation above about 5.9%
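system = A1-2A-BIM-expressing MEF cells | quantity = 2500 MEF cells/well | dosing = 50 nL compound per well, pinned | schedule = overnight cell settling, then 3 h compound exposure, 37 °C | signal = luminescence from DEVD-luciferin Caspase-Glo reagent, 1:1 in 50 mM HEPES, 1 h RT | read-out = Caspase-3/7 activation, seen as rise in luminescence signal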
INS-1E rescue = rescue of cytokine-induced death in INS-1E beta cells. 0.1% of 20,000 active. protection from cytokine-induced ATP loss, % at 10 µM. INS-1E cytokine-induced death, ATP luminescence, 48 h; normalised: neutral wells 0, positive control 100. AID 488910;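 active means mean replicate protection from cytokine-induced ATP loss at least 50% and at least 75% of replicates each reaching 50%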
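assay system = INS-1E rat insulinoma cells | amount = 8000 cells per well | medium = phenol-red-free RPMI with 5% fetal bovine serum | doses = one compound concentration, pin transfer | timing = 48 h cytokine plus compound treatment, 10 min reagent incubation | also added = IL-1β, TNF-α and IFN-γ cytokine mix | signal = CellTiter-Glo luminescence measuring cellular ATP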
T cruzi HTS = blocks T. cruzi growth inside host cells | intracellular Trypanosoma cruzi in host cells, plate reader | AID 651903 | activity score (inhibition), % at 5.01 µM | 4.9% of 22,000 active; in the data active means activity score above about 55%;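 further: parasites and compound incubated about four days before reading; 0% = median of neutral control wells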
* marks the source's active call; other numbers are inactive results; . = not tested or not shown. Shown is part of a subset that was picked to be rich in hits.

SMILES	A1 apoptosis 2	INS-1E rescue	T cruzi HTS
C[C@@H]1CN([C@H](C)CO)C(=O)c2cccc(NC(=O)Nc3ccc(C(F)(F)F)cc3)c2O[C@@H]1CN(C)CC1CCCCC1	.	-28.6	14.3
COC(=O)CCCCCCC(=O)N/N=C/c1ccc(OC)c(O)c1	-0.5	9.4	3.2
C[C@H](CO)N1C[C@H](C)[C@@H](CN(C)C(=O)Nc2ccc(C(F)(F)F)cc2)Oc2ccc(NC(=O)Nc3ccc4c(c3)OCO4)cc2CC1=O	0.9	.	.
CN(C)c1ccc(/C=N/NC(=O)c2ccccc2O)cc1	.	-23.7	-12.0
CC(C)NC(=O)Nc1ccc2c(c1)CC(=O)N([C@H](C)CO)C[C@@H](C)[C@@H](CN(C)Cc1ccccc1)O2	-0.7	5.6	0.7
C[C@@H]1CN([C@@H](C)CO)C(=O)c2cc(NS(=O)(=O)c3ccccc3)ccc2O[C@@H]1CN(C)Cc1ccc(Cl)c(Cl)c1	-2.0	-28.8	13.0
C[C@@H]1CCCCO[C@H](CN(C)C(=O)Nc2ccc(C(F)(F)F)cc2)[C@H](C)CN([C@@H](C)CO)C(=O)c2cc(NC(=O)Nc3ccccc3)ccc2O1	0.0	.	.
O=C(CCCCCCC(=O)Nc1ccccc1O)N/N=C/c1ccc(O)cc1	-0.4	-12.8	-10.3
C[C@H](CO)N1C[C@H](C)[C@@H](CN(C)Cc2ccccc2)Oc2ccc(NC(=O)Nc3ccc4c(c3)OCO4)cc2CC1=O	-0.6	.	.
C[C@@H]1CN([C@@H](C)CO)C(=O)Cc2cc(NC(=O)Nc3ccc4c(c3)OCO4)ccc2O[C@@H]1CN(C)C(=O)Nc1ccc(C(F)(F)F)cc1	.	-10.1	7.2
C[C@H](CO)N1C[C@H](C)[C@H](CN(C)C(=O)Nc2ccc3c(c2)OCO3)Oc2ncc(-c3cccc(C(F)(F)F)c3)cc2C1=O	.	.	67.3*
Cc1noc(C)c1S(=O)(=O)Nc1ccc2c(c1)C(=O)N([C@@H](C)CO)C[C@@H](C)[C@H](CN(C)Cc1ccc(C(F)(F)F)cc1)O2	.	-17.7	27.6
COc1cc(Cl)c(/C=N\NC(=O)CCCCC(=O)NO)c(Cl)c1OC	-1.0	67.8*	17.8
CCOc1cc(/C=N/NC(=O)c2ccccn2)ccc1O	-1.3	3.1	-5.5
C[C@@H]1CN([C@@H](C)CO)C(=O)c2cc(NS(=O)(=O)c3ccc(F)cc3)ccc2O[C@@H]1CN(C)Cc1ccc(Oc2ccccc2)cc1	.	-32.6	2.9
C[C@@H]1CN([C@@H](C)CO)C(=O)Cc2cc(NS(=O)(=O)c3ccc(Cl)cc3)ccc2O[C@@H]1CN(C)Cc1ccccc1	-0.8	-8.3	35.2
COC(=O)CCCCCCC(=O)N/N=C/CNC(=O)OC(C)(C)C	-0.2	-9.2	-2.2
C[C@@H]1CN([C@H](C)CO)C(=O)Cc2cc(NC(=O)Nc3ccc4c(c3)OCO4)ccc2O[C@@H]1CN(C)Cc1ccc(C(F)(F)F)cc1	.	-24.9	75.6*
C[C@H](CO)N1C[C@H](C)[C@H](CN(C)Cc2ccc(Cl)c(Cl)c2)Oc2ccc(NC(=O)Nc3cccc4ccccc34)cc2CC1=O	2.1	-4.8	68.5*
Cc1noc(C)c1S(=O)(=O)Nc1ccc2c(c1)CC(=O)N([C@@H](C)CO)C[C@@H](C)[C@@H](CN(C)Cc1ccc(Oc3ccccc3)cc1)O2	0.6	-15.2	59.6*
CC(C)NC(=O)Nc1ccc2c(c1)C(=O)N([C@H](C)CO)C[C@@H](C)[C@H](CN(C)C(=O)Nc1ccc(C(F)(F)F)cc1)OCCCC[C@H](C)O2	1.8	.	.
Cc1ccc(S(=O)(=O)Nc2ccc3c(c2)CC(=O)N([C@@H](C)CO)C[C@H](C)[C@@H](CN(C)Cc2ccc(C(F)(F)F)cc2)O3)cc1	.	0.0	62.4*
COC(=O)C(CC#Cc1ccc2c(c1)[C@]1(C(=O)N2)[C@H](c2ccc(O)cc2)N2[C@H](c3ccccc3)[C@H](c3ccccc3)OC(=O)[C@H]2[C@@H]1C(=O)O)C(=O)OC	1.3	.	.
COC(=O)CCCCCCC(=O)N/N=C/C[C@@H](C)CCC=C(C)C	0.3	-9.2	0.0
C[C@H]1CN([C@@H](C)CO)C(=O)c2cccc(NC(=O)Nc3ccc4c(c3)OCO4)c2O[C@@H]1CN(C)Cc1ccc(C(=O)Nc2ccccc2N)cc1	-0.8	10.3	68.1*
SMILES	A1 apoptosis 2	INS-1E rescue	T cruzi HTS
C[C@@H]1CN([C@H](C)CO)C(=O)c2cccc(NC(=O)NC3CCCCC3)c2O[C@@H]1CN(C)Cc1ccc(Oc2ccccc2)cc1	-0.9	-54.7	63.7*
COc1cc(/C=C/C=N/NC(=O)c2ccccn2)ccc1O	.	-3.4	-14.5
O=C(CCCCCCC(=O)Nc1ccccc1O)N/N=C/c1cc(Br)cc(Br)c1O	-0.3	5.1	34.5
C[C@@H]1CN([C@@H](C)CO)C(=O)c2cc(NC(=O)Nc3ccc(C(F)(F)F)cc3)ccc2O[C@@H]1CN(C)C(=O)Nc1ccc(F)cc1	.	-48.7	57.9*
Cc1ccc(S(=O)(=O)N(C)C[C@H]2Oc3ccc(NC(=O)Nc4cccc5ccccc45)cc3CC(=O)N([C@@H](C)CO)C[C@H]2C)cc1	1.9	-5.0	67.1*
C[C@@H]1CN([C@@H](C)CO)C(=O)c2cc(NC(=O)Nc3ccc(F)cc3)ccc2O[C@@H](C)CCCCO[C@H]1CN(C)Cc1ccc(Cl)c(Cl)c1	-0.7	.	.
C[C@H]1CN([C@@H](C)CO)C(=O)c2cc(NS(=O)(=O)c3ccc(F)cc3)ccc2O[C@@H]1CN(C)Cc1ccc(Oc2ccccc2)cc1	.	-15.6	69.2*
C[C@H](CO)N1C[C@H](C)[C@H](CN(C)Cc2ccc(C(=O)Nc3ccccc3N)cc2)Oc2ccc(NC(=O)Nc3ccc(C(F)(F)F)cc3)cc2CC1=O	.	-20.9	82.0*
C[C@@H]1CN([C@H](C)CO)C(=O)c2cccc(NS(=O)(=O)c3ccc(Cl)cc3)c2O[C@@H]1CN(C)C(=O)Nc1ccc(C(F)(F)F)cc1	0.5	-33.1	2.5
C[C@H]1CN([C@@H](C)CO)C(=O)c2cccc(NC(=O)Nc3ccc(C(F)(F)F)cc3)c2O[C@H]1CN(C)C(=O)Nc1ccc(C(F)(F)F)cc1	.	-2.9	48.4
CC(C)=CCC[C@H](C)C/C=N/NC(=O)CCCCCCC(=O)Nc1ccccc1O	-1.6	6.2	4.1
C[C@@H]1CN([C@@H](C)CO)C(=O)CCCn2nncc2CO[C@H]1CN(C)Cc1ccc(-c2ccccc2)cc1	.	.	22.0
Cc1ccc(S(=O)(=O)Nc2cccc3c2O[C@H](CN(C)Cc2ccc(C(=O)Nc4ccccc4N)cc2)[C@@H](C)CN([C@H](C)CO)C3=O)cc1	1.5	.	.
O=C(NO)c1ccc(C(=O)N/N=C/c2ccc(Br)o2)cc1	0.5	8.0	-16.6
O=C(CCCCCC(=O)Nc1ccccc1O)N/N=C/c1ccc(OCCO)cc1	.	2.2	-15.8
C[C@H]1CN([C@@H](C)CO)C(=O)Cc2cc(NC(=O)Nc3cccc4ccccc34)ccc2O[C@H]1CN(C)Cc1ccc(Oc2ccccc2)cc1	.	-21.2	26.3
C[C@@H]1CCCCO[C@H](CN(C)C(=O)Nc2ccc(C(F)(F)F)cc2)[C@@H](C)CN([C@H](C)CO)C(=O)c2cc(NC(=O)c3ccccc3)ccc2O1	.	-7.8	58.6*
O=C(CCCCCCC(=O)Nc1ccccc1O)N/N=C/c1ccc(O)c2ccccc12	1.3	-1.3	-3.1
COc1cc2c(cc1O)C(c1cccs1)N(Cc1cccc(OC(F)(F)F)c1)CC2 (stereo not given)	-0.2	.	.
Cc1ccc(S(=O)(=O)N(C)C[C@H]2Oc3ccc(NS(=O)(=O)c4ccc(Cl)cc4)cc3CC(=O)N([C@H](C)CO)C[C@H]2C)cc1	-1.4	-18.7	77.9*
C[C@@H]1CN([C@@H](C)CO)C(=O)c2cccc(NC(=O)Nc3ccc(C(F)(F)F)cc3)c2O[C@H]1CN(C)S(=O)(=O)c1cccs1	-0.1	-20.3	78.7*
C[C@@H]1CN([C@H](C)CO)C(=O)c2cc(NS(=O)(=O)c3ccc(F)cc3)ccc2O[C@@H]1CN(C)Cc1ccc(C(=O)Nc2ccccc2N)cc1	.	7.6	15.6

Bioassay records as filed in PubChem.
